NadD block – NadD (S. aureus) enzyme inhibition. purified NadD enzyme, colorimetric absorbance read-out. inhibition, % at 20 µM. actives 0.78% (n = 360,000); in the data active means inhibition above about 26%
SUMO1 PPI mod – SUMO1-SIM interaction modulation; AID 602429; P63165; SUMO1 binding to a labelled peptide, TR-FRET, 1 h; inhibition, % at 20 µM; actives 0.33% (n = 360,000); in the data active means inhibition above about 37%
LMPTP block – LMPTP (human) inhibition | recombinant LMPTP-A, OMFP fluorogenic substrate, fluorescence intensity | inhibition, % at 20 µM | actives 0.22% (n = 360,000) | P24666 | AID 651560;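 active means compounds that cut the enzyme signal by at least half of the control window in the single-dose screen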
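Assay system: LMPTP-A enzyme. Input: 0.625 nM LMPTP-A final. Probe or stimulus: 400 µM OMFP. Compound dosing: single 20 µM dose. Schedule: 50 min dark incubation at room temperature. Detection: fluorescence intensity of OMFP turnover product. Read-out: percent inhibition versus substrate-only and uninhibited controls. Benchmarks: no-enzyme low control, uninhibited high control.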
Scp-1 inhibitor – Scp-1 (human) phosphatase inhibition. AID 493091. inhibition, % at 20 µM. Recombinant Scp1, phosphopeptide, malachite green phosphate absorbance. actives 0.88% (n = 340,000);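 active means inhibition above about 50% at 20 µM, limit read from the data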
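Times: enzyme reaction 45 min at room temperature, colour 5 min, stabilisation 30 min. Material: SCP-1 catalytic fragment, aa 76-261. Medium: Acidic Tris acetate buffer with magnesium and detergent. Signal: colorimetric free-phosphate detection, absorbance 630 nm. Read-out basis: % inhibition of SCP-1 phosphate liberation. Reagent: Phosphorylated 17-residue peptide substrate.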
DNMT1 block – blocks human DNA methyltransferase DNMT1; P26358; DNMT1 molecular beacon, Hinp1I cleavage, fluorescence; inhibition (reported as % activation of signal), % at 10 µM; actives 0.83% (n = 360,000); AID 588458; in the data active means inhibition above about 50%
STEP block – inhibitors of human striatal-enriched phosphatase STEP. P54829. recombinant STEP, OMFP fluorogenic substrate, fluorescence. inhibition, % at 20 µM. actives 0.25% (n = 360,000). AID 588621;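 active means inhibition at 20 µM, scaled per plate between control wells, above about 37%, limit read from the data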
Target sequence (P54829 whole entry, looked up): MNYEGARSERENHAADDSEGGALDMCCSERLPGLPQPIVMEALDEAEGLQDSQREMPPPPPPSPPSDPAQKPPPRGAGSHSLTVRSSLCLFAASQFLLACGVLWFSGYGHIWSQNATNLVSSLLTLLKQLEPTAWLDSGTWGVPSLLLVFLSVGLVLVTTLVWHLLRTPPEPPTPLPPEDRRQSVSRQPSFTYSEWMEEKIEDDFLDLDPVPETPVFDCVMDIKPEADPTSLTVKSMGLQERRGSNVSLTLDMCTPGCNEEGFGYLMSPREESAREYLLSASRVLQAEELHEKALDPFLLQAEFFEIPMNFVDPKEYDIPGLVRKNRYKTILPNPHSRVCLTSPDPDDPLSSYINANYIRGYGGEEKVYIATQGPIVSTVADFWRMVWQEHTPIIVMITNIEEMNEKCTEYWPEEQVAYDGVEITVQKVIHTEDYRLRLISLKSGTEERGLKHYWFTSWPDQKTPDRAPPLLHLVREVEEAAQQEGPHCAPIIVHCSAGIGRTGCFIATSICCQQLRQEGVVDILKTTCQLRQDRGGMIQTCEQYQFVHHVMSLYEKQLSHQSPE
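Assay system: isolated STEP enzyme. Buffer or medium: pH 6.0 Bis-Tris with DTT and Tween 20. Also added: fluorogenic phosphatase substrate OMFP at 25 µM final. Dosing: 20 µM, 1% DMSO. Timing: 20 min reaction, room temperature, in the dark. Measured by: fluorescence intensity, excitation 480 nm, emission 540 nm. Evaluation: normalized % inhibition.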
NadD conf – confirmation of Staphylococcus aureus NadD inhibitors; actives 13% (n = 2,000); shares compounds with NadD block; purified S. aureus NadD, colorimetric enzyme assay; AID 624309; inhibition, % at 20 µM; in the data active means inhibition mostly above about 42%, no sharp cut-off; inactive means mostly below about 42%
Each line names hits and unclear results; the compound was inactive in the other large screens (follow-up assays come after a bar, where shown). The list is not random: actives were taken first. Their share in the collection is about 2.4%.

COc1cccc(C(=O)OCC(=O)NC23CC4CC(CC(C4)C2)C3)c1	none
COc1cc(/C=N/N=C(N)N)ccc1OCc1ccccc1Cl	none
CCCCc1ccccc1NC(=S)NC1CCCC1	none
NC(=O)c1c(NC(=O)COC(=O)c2ccc(S(=O)(=O)Nc3ccccc3)cc2)sc2c1CCCC2	NadD block 34.6 | NadD conf inactive
O=C(Nc1cccc(-c2nc3ccccc3s2)c1)c1cc(-n2cnnc2)ccc1Cl	NadD block 40 | NadD conf inactive
CC/C(=C/c1sc2ccccc2[n+]1CC)SC	none
O=C1C2C(C(=O)N1/N=C/c1ccc([N+](=O)[O-])o1)C1C=CC2C12CC2 (stereo unspecified)	none
O=C1NC(=S)N/C1=C\c1ccccc1OCc1ccc(C(=O)O)cc1	none
CCCCCCC=C1CCC(CN2CCCC2)C1=O (stereo unspecified)	none (no result: Scp-1 inhibitor)
[O-]/C(=C(\C(=S)Nc1ccccc1F)[n+]1ccccc1)c1ccc(-c2ccccc2)cc1	NadD block 31.0 | NadD conf inactive
C(=C\c1ccccc1)/C=N/Nc1nc(N2CCCCC2)nc(N2CCCCC2)n1	NadD block 35 | NadD conf inactive
O=C(CN1CCC(NC(=O)c2cccc(F)c2)CC1)NCc1cccs1	none
CC1=Nc2ccc(Br)cc2C(c2ccccc2)N1CC(=O)O (stereo unspecified)	none
COc1cccc(=O)c2c(C)n(-c3cc(C)cc(C)c3)c(C)c12	NadD block 35.3 | NadD conf inactive
CC(C)c1nnc(SCC(=O)Nc2ccc3c(c2)OCO3)n1C	none
C/C(=N\Nc1nnc(-c2ccccc2)c(-c2ccccc2)n1)c1cccc([N+](=O)[O-])c1	NadD block 33 | NadD conf inactive
Cc1ccc(-n2c(O)c(C=Nc3ccccc3-c3n[nH]c(=S)[nH]c3=O)c3ccccc3c2=O)c(C)c1	NadD block 32 | NadD conf inactive
CSCCC(NS(=O)(=O)c1ccccc1)C(=O)OCc1nc2ccsc2c(=O)[nH]1 (stereo unspecified)	none
COc1ccc(CC(=O)N/N=C(\C)CC(=O)Nc2ccc(N(C)C)cc2)cc1	none
Cc1cc(C(=O)O)ccc1-c1ccc(/C=C2\SC(=O)N(CC(=O)Nc3ccc4c(c3)OCO4)C2=O)o1	NadD block 48, SUMO1 PPI mod 73, LMPTP block 80, DNMT1 block 101, STEP block 64 (no result: Scp-1 inhibitor) | NadD conf inactive
N=c1c(S(=O)(=O)c2ccc(Br)cc2)cc2c(=O)n3ccccc3nc2n1C1CCCCC1	NadD block 42 | NadD conf inactive
NC(=O)[C@H]1CC2(CC(c3cccc(NC(=O)COc4ccc(Cl)cc4)c3)=NO2)CN1C(=O)c1ccc(Cl)cc1 (stereo partly specified)	NadD block 40 | NadD conf inactive
Cc1ccc(S(=O)(=O)N2CCC(=O)N(C(COCc3cccc(Cl)c3)Cc3ccccc3)CC2)cc1 (stereo unspecified)	none
CC(C)(C)OC(=O)NCc1ccc(NC(=O)c2nc[nH]c2C(=O)NCCCCCCNC(=O)c2[nH]cnc2C(=O)Nc2ccc(CNC(=O)OC(C)(C)C)cc2)cc1	NadD block 39 | NadD conf inactive
COc1cccc(N(C(C)=O)c2nc(C)cc(C)c2C#N)c1	none
O=[N+]([O-])c1ccc(-c2nn(-c3ccccc3)cc2/C=N/n2c(-c3cccs3)n[nH]c2=S)cc1	NadD block 43 | NadD conf inactive
CC(=O)c1ccccc1N(C(=O)Cn1nnc2ccccc21)C(C(=O)NCC1CCCO1)c1ccc(N2CCOCC2)cc1 (stereo unspecified)	none
COc1ccc(COC(=O)C2=C(C)NC(=O)NC2c2ccc(OC)c(OC)c2)cc1 (stereo unspecified)	none
CSCC[C@H](N)C(=O)N1CCC(C(=O)N[C@@H](Cc2c[nH]c3ccccc23)C(=O)O)CC1	none
Cc1cccc(N/C(N)=N/c2nc(C)cc(C)n2)c1	none
Nc1c(C(=O)O)sc2nc(-c3ccccc3)cc(-c3ccc(F)cc3)c12	NadD block 35 | NadD conf inactive
C/C(=N\NC(=O)c1cccc(N/N=C(\C)c2ccc([N+](=O)[O-])cc2)c1)c1ccc([N+](=O)[O-])cc1	NadD block 33 | NadD conf inactive
